The array DNA melting data of Ke et al. (doi:10.1101/2024.01.08.574731)

What was measured:
[1] = folding enthalpy; higher = less favourable; fluorescence melt of hairpins on a sequencing array, two-state fit; settings: sodium 0.088 M
Summary of the method: (§1)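 On a sequenced MiSeq flow cell, library hairpins with annealed Cy3 and quencher oligos were imaged for Cy3 fluorescence in 2.5 °C steps up to 60 °C, in 50 mM Na-HEPES pH 8.0, 25 mM NaCl. Normalisation used pre-quench Cy3 and control constructs. Bootstrapped two-state fits gave melting temperature and folding enthalpy, combined by inverse variance across four replicates and with fitted temperatures raised by 9.35 °C to match UV melts.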

[2] = melting temperature; fluorescence melt of hairpins on a sequencing array, two-state fit, raised by 9.35 °C to match UV melts; settings: sodium 0.088 M
Summary of the method: as §1

| Sequence | folding enthalpy [1] [kcal/mol] | Tm [2] [°C] |
| --- | --- | --- |
| GCTCTTGCGAAAGCAAGC (((..(((....)))))) | -8.63 | 36.2 |
| GCTCTTGGAAACAGGAGC ((((.((....)).)))) | -33.9 | 48.9 |
| GCTGAATCGAAAGATAGC (((..(((....)))))) | -17.3 | 31.9 |
| GCTGACGAAAGTCACAGC ((((((....)))..))) | -15.4 | 45.3 |
| GCTGACGAAAGTCCTAGC ((((((....)))..))) | -17 | 34.3 |
| GCTGAGACGAAAGTCAGC (((..(((....)))))) | -21.4 | 49.1 |
| GCTGAGCGAAAGCAAAGC (((..((....))..))) | -28.5 | 60.2 |
| GCTGAGCGAAAGCAGAGC (((..((....))..))) | -17 | 45.9 |
| GCTGAGCGAAAGCCCAGC ((((.((....)).)))) | -47.6 | 63.9 |
| GCTGAGCGAAAGCCTAGC (((..((....))..))) | -16.4 | 48.4 |
| GCTGAGCGAAAGCGCGGC ((.(.((....)).).)) | -26.3 | 63 |
| GCTGAGCGAAAGCTGAGC (((.(((....))).))) | -40.4 | 55 |
| GCTGAGCGAAAGCTTTGC ((..(((....)))..)) | -19.1 | 47.9 |
| GCTGAGGAAACTCAGC ((((((....)))))) | -37.7 | 63.5 |
| GCTGAGGGAAACCTCAGC (((((((....))))))) | -45.2 | 69.2 |
| GCTGAGGGAAACTTCGGC ((.((.(....).)).)) | -29 | 33.8 |
| GCTGATCGAAAGATAGC (((.(((....)))))) | -23.1 | 41.5 |
| GCTGCAGGAAACCGCAGC (((((.(....).))))) | -32.9 | 57.8 |
| GCTGCAGGAAACTGCGGC ((.((((....)))).)) | -41.5 | 61.6 |
| GCTGCAGGAAACTGTGGC ((..(((....)))..)) | -25.8 | 46.5 |
| GCTGCCGAAAGGCATAGC ((((((....)))..))) | -15 | 51.6 |
| GCTGCCGAAAGGCCAGC ((((((....))).))) | -24.4 | 61.5 |
| GCTGCCGAAAGGCCGAGC ((((((....)))..))) | -13.9 | 43.6 |

| Sequence | folding enthalpy [1] [kcal/mol] | Tm [2] [°C] |
| --- | --- | --- |
| GCTGCCGAAAGGCTAAGC ((((((....)))..))) | -16.8 | 53.8 |
| GCTGCCGGAAACGACAGC ((((.((....)).)))) | -45.7 | 55.2 |
| GCTGCGCGAAAGCACGGC ((.(.((....)).).)) | -26.6 | 59.1 |
| GCTGCGCGAAAGCACTGC ((.(.((....)).).)) | -24.2 | 53.3 |
| GCTGCGCGAAAGCGAAGC (((.(((....))).))) | -29.7 | 69.1 |
| GCTGCGTCGAAAGACAGC (((..(((....)))))) | -14.5 | 47.1 |
| GCTGGAACGAAAGTTAGC (((..(((....)))))) | -18.1 | 33.9 |
| GCTGGACGAAAGTCTAGC (((.(((....))).))) | -39.1 | 62.4 |
| GCTGGCACGAAAGTGAGC (((..(((....)))))) | -14.1 | 36.9 |
| GCTGGCCGAAAGGCAAGC (((.(((....))).))) | -25.5 | 68.9 |
| GCTGGCGAAAGCCGCAGC ((((((....)))..))) | -12.9 | 52.4 |
| GCTGGCGAAAGCCTTAGC ((((((....)))..))) | -15.1 | 44.4 |
| GCTGGGCGAAAGCAGAGC (((..((....))..))) | -19.8 | 49.5 |
| GCTGGGCGAAAGCCAAGC (((.(((....))).))) | -26.8 | 66.8 |
| GCTGGGCGAAAGCCACGC ((..(((....)))..)) | -15.6 | 48 |
| GCTGGGCGAAAGCCTAGC (((.(((....))).))) | -31.5 | 66.2 |
| GCTGGGCGAAAGCGCCGC ((.(.((....)).).)) | -18.2 | 47.4 |
| GCTGGGCGAAAGCGTAGC (((..((....))..))) | -22.5 | 52.1 |
| GCTGGGGGAAACCTCAGC ((((.((....)).)))) | -44.8 | 54.6 |
| GCTGGGGGAAACCTCGGC ((.(.((....)).).)) | -28.9 | 44.4 |
| GCTGTAGAAATACAGC ((((((....)))))) | -34.7 | 56.9 |
| GCTGTAGGAAACCACAGC (((((.(....).))))) | -36.3 | 47.5 |
| GCTGTCCCGAAAGGGAGC (((..(((....)))))) | -11 | 41.5 |

| Sequence | folding enthalpy [1] [kcal/mol] | Tm [2] [°C] |
| --- | --- | --- |
| GCTGTCGAAAGACCAGC ((((((....))).))) | -20.8 | 51.3 |
| GCTGTCGAAAGACCCAGC ((((((....)))..))) | -15.9 | 34.8 |
| GCTGTCGAAAGACCGAGC ((((((....)))..))) | -21 | 37 |
| GCTGTCGAAAGACCTAGC ((((((....)))..))) | -15.7 | 36.5 |
| GCTGTCGAAAGACGGAGC ((((((....)))..))) | -18.1 | 42.9 |
| GCTGTCGAAAGACTAGC ((((((....))).))) | -24.4 | 50.3 |
| GCTGTCGAAAGACTTAGC ((((((....)))..))) | -19.9 | 43 |
| GCTGTCGCGAAAGCGAGC (((..(((....)))))) | -8.75 | 41.8 |
| GCTGTCGGAAACAACAGC (((((.(....).))))) | -26.9 | 46 |
| GCTGTGCCGAAAGGCAGC (((..(((....)))))) | -10.3 | 48.7 |
| GCTGTGCGAAAGCAAAGC (((.(((....))).))) | -42.2 | 55.7 |
| GCTGTGCGAAAGCAATGC ((..(((....)))..)) | -19.1 | 42.8 |
| GCTGTGCGAAAGCACCGC ((.((((....)))).)) | -17.9 | 58.7 |
| GCTGTGCGAAAGCATGGC ((..(((....)))..)) | -22.4 | 59.5 |
| GCTGTGCGAAAGCGAAGC (((..((....))..))) | -17.9 | 52.6 |
| GCTGTGCGAAAGCGGAGC (((..((....))..))) | -22 | 54.9 |
| GCTGTGCGAAAGCTAAGC (((..((....))..))) | -21.4 | 53.1 |
| GCTGTGGAAACACAGC ((((((....)))))) | -37.4 | 68.7 |
| GCTGTGGGAAACCATAGC (((.(((....))).))) | -22.3 | 50 |
| GCTGTGGGAAACCGCAGC ((((.((....)).)))) | -44.6 | 60.7 |
| GCTGTGGGAAACCGTAGC (((..((....))..))) | -18.5 | 34.4 |
| GCTGTGGGAAACTGCAGC ((((..(....)..)))) | -20.3 | 48.1 |
| GCTGTTCGAAAGAATAGC (((.(((....))).))) | -44.9 | 53.2 |

| Sequence | folding enthalpy [1] [kcal/mol] | Tm [2] [°C] |
| --- | --- | --- |
| GCTGTTGGAAACAATGGC ((..(((....)))..)) | -27.4 | 39.9 |
| GCTTAACGAAAGTTGAGC (((.(((....))).))) | -38.9 | 52.4 |
| GCTTAACGAAAGTTTAGC (((.(((....))).))) | -30.5 | 46.4 |
| GCTTAAGGAAACTTGAGC (((.(((....))).))) | -31.5 | 38.9 |
| GCTTACCGAAAGGTCAGC (((.(((....))).))) | -27.8 | 50.3 |
| GCTTACCGAAAGGTGAGC (((.(((....))).))) | -40.5 | 58.6 |
| GCTTACGAAAGTACCAGC ((((((....)))..))) | -13.2 | 27.9 |
| GCTTACGAAAGTATAGC ((((((....))).))) | -23.4 | 44.6 |
| GCTTACGAAAGTATGAGC ((((((....)))..))) | -20.5 | 34.7 |
| GCTTACGGAAACGCAAGC ((((.((....)).)))) | -44.1 | 46 |
| GCTTAGCGAAAGCAACGC ((.(.((....)).).)) | -7.36 | 30.5 |
| GCTTAGCGAAAGCCACGC ((.(.((....)).).)) | -8.56 | 22.5 |
| GCTTAGCGAAAGCCATGC ((.(.((....)).).)) | -11.2 | 29.6 |
| GCTTAGCGAAAGCCTAGC (((..((....))..))) | -15.6 | 37.8 |
| GCTTAGCGAAAGCGACGC ((.(.((....)).).)) | -18.2 | 53.2 |
| GCTTAGCGAAAGCTCGGC ((..(((....)))..)) | -17.7 | 36.7 |
| GCTTAGGGAAACCTAGGC ((.((((....)))).)) | -34.1 | 44.4 |
| GCTTAGGGAAACTTAAGC (((((.(....).))))) | -30 | 37.9 |
| GCTTATGCGAAAGCAAGC (((..(((....)))))) | -16.6 | 42.4 |
| GCTTCAACGAAAGTTAGC (((..(((....)))))) | -18.7 | 30.9 |
| GCTTCACGAAAGTGGAGC (((.(((....))).))) | -43.7 | 58.3 |
| GCTTCAGGAAACTGAGGC ((.((((....)))).)) | -37.3 | 47.7 |
